Data taken from paper PMC4059944 (Nature, 2014).
Where “and” joins values, the source holds several entries; their conditions need not be identical. Equal entries are not always repeated. Ends that are not written are not given here.

Legend:
Ctf4CTD = assay: Analytical gel filtration of Ctf4CTD - GINS; format: binding, yeast (S. cerevisiae); conditions: Superdex S200, 20 mM HEPES pH 7.2, 140 mM KCl, full-length or N-terminally truncated Sld5
[1] = biological target: T1, Ctf4 N-terminal deletion (Ctf4CTD, aa 461-927) (S. cerevisiae, UniProt Q01454 461-927); assay: negative-stain single-particle electron microscopy
T1 sequence: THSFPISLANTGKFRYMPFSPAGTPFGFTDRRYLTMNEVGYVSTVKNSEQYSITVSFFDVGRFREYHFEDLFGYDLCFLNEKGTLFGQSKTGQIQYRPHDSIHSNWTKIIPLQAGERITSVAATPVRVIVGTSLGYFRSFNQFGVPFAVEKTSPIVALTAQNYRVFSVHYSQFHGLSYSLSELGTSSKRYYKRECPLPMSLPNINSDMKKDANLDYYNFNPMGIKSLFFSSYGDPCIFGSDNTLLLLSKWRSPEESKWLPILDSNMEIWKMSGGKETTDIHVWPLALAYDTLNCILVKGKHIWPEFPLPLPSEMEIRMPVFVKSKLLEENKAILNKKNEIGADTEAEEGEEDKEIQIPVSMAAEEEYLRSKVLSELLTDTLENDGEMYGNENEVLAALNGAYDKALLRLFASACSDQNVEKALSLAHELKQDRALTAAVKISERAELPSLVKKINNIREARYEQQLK

[2] = biological target: T2, fluorescein-labelled yeast Sld5 peptide (1-19) (S. cerevisiae); assay: fluorescence polarisation
T2 peptide: fluorescein-MDINIDDILAELDKETTAV

SEC-MALS = biological target: the molecule itself; assay: SEC-MALS
[3] = Multi-angle laser scattering; format: physicochemical, yeast (S. cerevisiae); conditions: size exclusion chromatography - MALS
Method in brief: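 Recombinant His-tagged full-length yeast Ctf4, expressed in E. coli BL21(DE3)-CodonPlus (1 mM IPTG, 37°C, 2 h), purified by Ni-NTA, Mono Q ion exchange and Superdex 200 gel filtration. About 100 μg loaded onto an HPLC size-exclusion column equilibrated in 150 mM NaCl, 20 mM Tris pH 8.0, 1 mM DTT. Eluate read by 8-angle light scattering and refractive index detectors.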

[4] = Native mass spectrometry, oligomeric state; format: physicochemical, yeast (S. cerevisiae); conditions: nano-electrospray, 500 mM ammonium acetate

Row | Molecule | Ctf4 - GINS interaction (Ctf4CTD) | stoichiometry N [1] | fold tighter association than the Pol1 motif [2] | stoichiometry N (SEC-MALS) | oligomeric state in solution (MALS) [3] | oligomeric state in solution (native mass spectrometry) [4]
1 | GINSPsf1ΔC (Strep III-tagged, for electron microscopy) (complex) chain 1: MGYYDIDDVLADGTEFPCKFQYDIPGLGYLENNPGRPITKNTKLSLPLWLARILAIVGGDEALVDEEPVPFVELLPPDMFSTKVMNAIKTDPVALDLHSINSHFFSLAIKWIMLFSEKELANVVSELLLQRAQELNHHASSLSIDLNADSTGKNSANTNIATSTFLLKLEEMEKEIYKKSHESYKDTKRWMFKK chain 2: MYGDLGNKLVLEAKRTKQLYARSNQDVNLPMYHEDIIRNILKEVSNLRKNTEYLKEQQQLGMLDDKVAKCQYFVTLLCMERNKRCLLAYQRLRTDILDSMAWNNNGLDLMSSITFSQQDTNNLSHQEQEYLKEYCDLITDLKSGDLVDIDLSGSLVPPSDVFID chain 3: MSLPAHLQQTFSPEEIQFIVENEPIKIFPRITTRQKIRGDDRGTGNHTRWQLITTDDKALNNMVAMRSTEVVLWIALLLKQQSKCSIVAPQWLTTKELDRKIQYEKTHPDRFSELPWNWLVLARILFNKAKDDFHDPIHELRGKIQDLREIRQIKVLKGLKYLNESHLQLDNLSLLEINELRPFITEIMDKLREIHTASLTAGTENDEEEFNI chain 4: MDINIDDILAELDKETTAVDSTKITQGSSSTTHRDANTIVGSSLDLNDKTQIYVSPQQDFSDLMKSWKNERCSPELLPYPHQLMKRLLNRISMQSQLIENISMGFLDMQNASNANPPMPNESKLPLLCMETELERLKFVIRSYIRCRLSKIDKFSLYLRQLNEDENSLISLTDLLSKDEIKYHDTHSLIWLKLVNDSILKYMPEELQAINDTEGSVNMIDEPDWNKFVFIHVNGPPDGKWNEDPLLQENEFGKPCYTVTIPDLKEEVELTIGSIYVMRYEVIRDLLRDDKVALI | dependent upon the unstructured tail at the N-terminus of the Sld5 subunit of GINS | 1 copies of GINS per Ctf4CTD trimer and 2 copies of GINS per Ctf4CTD trimer and 3 copies of GINS per Ctf4CTD trimer |  |  |  | 
2 | Ctf4CTD (yeast Ctf4 amino acids 471 to 927) (domain or fragment) TGKFRYMPFSPAGTPFGFTDRRYLTMNEVGYVSTVKNSEQYSITVSFFDVGRFREYHFEDLFGYDLCFLNEKGTLFGQSKTGQIQYRPHDSIHSNWTKIIPLQAGERITSVAATPVRVIVGTSLGYFRSFNQFGVPFAVEKTSPIVALTAQNYRVFSVHYSQFHGLSYSLSELGTSSKRYYKRECPLPMSLPNINSDMKKDANLDYYNFNPMGIKSLFFSSYGDPCIFGSDNTLLLLSKWRSPEESKWLPILDSNMEIWKMSGGKETTDIHVWPLALAYDTLNCILVKGKHIWPEFPLPLPSEMEIRMPVFVKSKLLEENKAILNKKNEIGADTEAEEGEEDKEIQIPVSMAAEEEYLRSKVLSELLTDTLENDGEMYGNENEVLAALNGAYDKALLRLFASACSDQNVEKALSLAHELKQDRALTAAVKISERAELPSLVKKINNIREARYEQQLK |  |  | ~5 fold | 3 | stable trimer in solution | stable trimer in solution
